PERK inh: block of dimerizer-induced PERK translation repression, primary screen, PERK inhibitor project, CHO PERK-DD cells, SEAP luminescence, HTS; Eukaryotic translation initiation factor 2-alpha kinase 3 (Homo sapiens), Q9NZJ5; CHO PERK-DD fusion, SEAP luminescence translation reporter; inhibition, % at 5.6 µM; 220,000 tested, 0.17% active; AID 1416, 2008;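 active = inhibition above the mean inhibition of all tested compounds plus 3 SD, set separately per screening campaign, cut at about 2.9% in these data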;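 note: PERK kinase domain activated by AP20187 dimerizer at 100 nM; 0% = DMSO with dimerizer and 100% = rapamycin at 8.4 µM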
APP 5'UTR act: activators of APP 5'UTR luciferase reporter, primary screen, SH-SY5Y cells; SH-SY5Y APP 5'UTR luciferase reporter, luminescence; zero percent = DMSO vehicle wells; AID 1276, 2008; activation, % at 2 µM; 190,000 tested, 1% active;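 active = activation above a set limit, based on mean plus 3 SD of controls, cut at about 140% in these data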
NF-kB expr up: activators of NF-kB expression in neurons, primary screen, cell-based, HTS. human neuronal cells, NF-kB reporter expression; stronger effect = higher value. AID 1239, 2008. 190,000 tested, 1.6% active. fold change at 12.5 µM; in the data active = fold change above about 3.3
AHR activator: AHR activators, primary screen, cell-based, luminescence, luciferase reporter, human; AHR-responsive luciferase reporter cells; activation, % at 5 µM; 320,000 tested, 2.5% active; AID 2796, 2010; in the data active = activation above about 47%;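 note: 0% = vehicle wells and 100% = reference agonist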
Mdm2 ligase inh: MDM2-luciferase reporter signal enhancers, primary screen, MDM2 E3 ligase inhibitor project, cell-based, luminescence, 1536-well; E3 ubiquitin-protein ligase Mdm2 (Homo sapiens), Q00987; cell-based MDM2 ubiquitination luciferase reporter, 2 h; 0 = plate control, 100 = twice control, blank-subtracted; signal enhancement, % at 5 µM; 210,000 tested, 0.11% active; AID 1230, 2008;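 active = signal enhancement of 30% or more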;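 note: luminescence tracks abundance of the self-degrading MDM2-luciferase fusion protein; higher signal means inhibition of MDM2 E3 ligase activity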
Target sequence (Q00987 whole entry, looked up, the tested form may be a part): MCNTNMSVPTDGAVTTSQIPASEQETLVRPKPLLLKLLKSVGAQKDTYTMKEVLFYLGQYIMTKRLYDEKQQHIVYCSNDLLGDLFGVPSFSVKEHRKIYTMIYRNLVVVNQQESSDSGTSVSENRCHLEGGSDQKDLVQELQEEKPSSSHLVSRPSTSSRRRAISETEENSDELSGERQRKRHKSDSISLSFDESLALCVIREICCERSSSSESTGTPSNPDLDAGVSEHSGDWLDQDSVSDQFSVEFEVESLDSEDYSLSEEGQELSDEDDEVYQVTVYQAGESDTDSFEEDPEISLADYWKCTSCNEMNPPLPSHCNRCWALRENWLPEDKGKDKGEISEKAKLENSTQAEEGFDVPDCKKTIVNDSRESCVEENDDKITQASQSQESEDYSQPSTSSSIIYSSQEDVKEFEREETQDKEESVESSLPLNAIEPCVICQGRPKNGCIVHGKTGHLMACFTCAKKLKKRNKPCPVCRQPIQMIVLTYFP
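Buffer or medium: Cells held in DMEM | Assay system: Stable mammalian line carrying autodegrading MDM2–luciferase fusion reporter | Quantity: 2000 cells/well | Times: 4 h settle plus 2 h compound, 37 °C | Doses: One concentration, 5 µM, with 0.2% DMSO | Technique: Luminescence with SteadyLite reagent, 15 min at room temperature | Benchmarks: Plate controls and plate blanks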
STAT1 activator: STAT1 signaling activators, primary screen, cell-based, HTS, luciferase reporter; 200,000 tested, 2.6% active; NIH 3T3 STAT1-luciferase reporter, IFN-gamma, luminescence; 100% = IFN-gamma alone, no compound; AID 932, 2007; activation (% of control), % at 5.5 µM;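 active = activation above the screen-wide mean activation plus 3 SD, cut at about 130% in these data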;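 note: raw ratio to IFN-gamma control signal so 100% means no change and 0% no light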
AHR act confirm: AHR activators, confirmation, cell-based, luminescence, luciferase reporter, human | shares compounds with AHR activator | human cells, AHR-responsive luciferase reporter | activation, % at 9 µM | 2,300 tested, 87% active; in the data active = activation above about 49%;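 note: HepG2 hepatoma cells carrying a DRE-driven firefly luciferase reporter; 0% = vehicle wells and 100% = reference agonist wells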
PXR act counter: human PXR activators, counter-screen for AHR activator project, cell-based, luciferase luminescence. shares compounds with AHR activator. cell-based PXR reporter. activation, % at 11.6 µM. 2,300 tested, 88% active; in the data active = activation above about 11%;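 note: human hepatoma DPX-2 cells expressing full-length human PXR; 0% = DMSO and 100% = reference agonist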
Numbers without * were called inactive; . = no result shown. Sampled rows, rich in hits. Any-hit rate of the full collection: about 4.5%.

SMILES | PERK inh | APP 5'UTR act | NF-kB expr up | AHR activator | Mdm2 ligase inh | STAT1 activator | AHR act confirm | PXR act counter
O=C(N/N=C/c1c[nH]c2c1ccc1ccccc12)c1ccc([N+](=O)[O-])cc1 | 0.9 | 0.0 | 0.89 | 104.8* | -10.3 | 108.9 | 79.1* | 11.2*
COc1ccc(-c2cc(C(=O)NC3CCCC3)c3ccccc3n2)cc1OC | . | . | . | 11.8 | . | . | . | .
COc1ccc2sc(-c3ccc(SC)cc3)c(C#CCO)c2c1 | . | . | . | 85.2* | . | . | 90.2* | 33.9*
COc1ccc(NC(=O)CNc2cc(S(=O)(=O)N3CCOCC3)ccc2NCC2CCCO2)cc1 (stereo unspecified) | 1.4 | -18.8 | 1.41 | -5.5 | -16.8 | 98.6 | . | .
O=c1c2[nH]c3ccc(F)cc3c2ncn1CCCn1ccnc1 | -0.1 | -6.8 | 1.23 | 95.7* | -31.7 | 95.7 | 81.4* | 17.5*
CC(=O)Cc1cc(O)c2ccccc2c1OC(=O)c1ccccc1 | -0.1 | 6.6 | 0.63 | 92.6* | -15.0 | 99.7 | 98.0* | 16.0*
Cc1cc(N2C(=O)c3ccc(C(=O)Nc4ccc(CC(=O)O)cc4)cc3C2=O)no1 | . | . | . | 0.1 | . | . | . | .
c1ccc(CNc2ncnc3nc[nH]c23)nc1 | -0.6 | 7.1 | 1.46 | 3.6 | -7.7 | 99.6 | . | .
CCn1c(O)c(/C=C2\C=NN=C2c2ccc(C)cc2)sc1=S | 0.1 | 18.2 | 1.16 | -0.6 | . | 95.5 | . | .
Cn1c(-c2ccsc2)c(-c2cccs2)c2cc(-c3cccc4[nH]ccc34)ccc21 | . | . | . | 111.8* | . | . | 101.3* | 79.0*
O=C(Nc1ccccc1)C(=O)c1c[nH]c2ccccc12 | . | . | . | 102.0* | . | . | 129.0* | 28.0*
CCN(CC(=O)NC1CCS(=O)(=O)C1)C(=O)c1cc(OC)c(OC)c(OC)c1 (stereo unspecified) | . | . | . | 1.1 | . | . | . | .
CC(C)c1ccc(S(=O)(=O)/N=C2/C=C(Sc3ncn[nH]3)C(=O)c3ccccc32)cc1 | -0.4 | -34.1 | 0.55 | 41.5 | 9.8 | 90.0 | . | .
COc1cccc2sc(Nc3nnc(-c4cccs4)o3)nc12 | -1.2 | 71.0 | 1.18 | 106.3* | 2.2 | 139.1* | 97.0* | 17.9*
O=C(O)COn1c(-c2ccccc2)nc2ccc([N+](=O)[O-])cc21 | -0.1 | 39.1 | 0.91 | 141.4* | -10.4 | 143.0* | 52.9* | .
O=C(CSc1nnc(NC(=O)c2cccc(F)c2)s1)NC1CCCC1 | . | . | . | 1.4 | . | . | . | .
CCOCCCN(C)C1CCN(C(=O)c2oc3ccccc3c2NC(=O)c2cccc([N+](=O)[O-])c2)CC1 | . | . | . | -5.7 | . | . | . | .
COc1ccc(Br)cc1C(=O)Nc1ccc(N2CCCC2)cc1 | . | . | . | 104.6* | . | . | 148.1* | 17.7*
COc1ccccc1C(=O)Nc1ccc(N2CCCCC2)cc1 | -0.4 | 167.6* | 4.94* | 87.6* | -7.2 | 139.5* | 99.2* | .
Cn1c(Cn2c(=O)sc3ccccc32)nnc1SCC(=O)Nc1ccccc1 | 0.8 | -4.5 | 1.25 | 9.1 | -7.4 | 106.6 | . | .
O=C(N/N=C/c1c(O)ccc2ccccc12)c1[nH]ncc1Br | 0.4 | -71.9 | 1.15 | 46.5 | -12.0 | 108.5 | . | .
COCCOc1cc(Nc2nnc(C(F)(F)F)s2)c(Cl)cc1Cl | -0.5 | -5.5 | 0.77 | 1.7 | -0.6 | 104.5 | . | .
CCn1c(NC(=O)c2ccccc2)nc2ccccc21 | -1.7 | . | . | 45.2 | -6.8 | . | . | .
CCCC(C)C(=O)Nc1nc(C)c(-c2csc(Nc3ccccc3OC)n2)s1 (stereo unspecified) | -0.9 | 15.9 | 1.01 | 124.3* | -4.4 | 102.8 | 71.9* | 61.8*
Cc1ccc2[nH]c(=O)c(-c3nc4cc(C)ccn4c3NCc3ccco3)cc2c1 | -0.6 | 41.3 | 1.13 | 87.6* | -15.0 | 104.2 | 74.9* | 39.5*
SMILES | PERK inh | APP 5'UTR act | NF-kB expr up | AHR activator | Mdm2 ligase inh | STAT1 activator | AHR act confirm | PXR act counter
C=CCNc1nnc(Cl)c2ccccc12 | 2.5 | -1.4 | 1.18 | -2.1 | 0.0 | 100.6 | . | .
CCOc1ccc2[nH]c3c(NCC(C)C)ncnc3c2c1 | . | . | . | 100.2* | . | . | 100.9* | 49.3*
Cc1nn(-c2ccccc2)c(C)c1/C=N/NC(=O)c1cc(-c2cccc3ccccc23)n[nH]1 | -0.6 | -4.3 | 0.42 | 28.9 | -23.6 | 103.1 | . | .
O=c1[nH]c2ccccc2nc1-c1ccccc1 | -1.7 | . | . | 101.3* | -3.2 | . | 84.0* | 11.1*
Cn1ncc(Cl)c1C(=O)Nc1ccc2c(c1)OCO2 | . | . | . | 123.2* | . | . | 117.0* | 13.2*
O=C1CCc2cc(S(=O)(=O)NCc3ccccc3Cl)cc3c2N1CC3 | . | . | . | -0.4 | . | . | . | .
COc1ccc(-c2nc3ncccn3c2Br)cc1 | 2.6 | 43.2 | 1.78 | 29.4 | -1.9 | 123.3 | . | .
C=CCn1cc(/C=C2/NC(=O)NC2=O)c2ccccc21 | -1.3 | . | . | 97.0* | -10.2 | . | 90.7* | 35.3*
Cc1ccc(-c2noc(-c3ccccc3Br)n2)cc1 | 0.3 | 195.1* | 5.9* | 125.6* | -15.7 | 133.4* | 120.1* | 18.0*
c1cc(-c2cccs2)nc(-c2cccs2)c1 | 0.8 | 9.1 | 1.25 | 96.1* | -0.5 | 98.0 | 84.0* | 16.1*
Nc1ccc(-c2cc3ccccc3oc2=O)cc1 | . | . | . | -5.2 | . | . | . | .
Cc1ccc(/C=C/S(=O)(=O)NCC(=O)OCC(=O)Nc2c(F)cccc2F)cc1 | . | . | . | 10.0 | . | . | . | .
Cn1cc(C(=O)N/N=C/C(Br)=C\c2ccccc2)ccc1=O | 0.5 | -0.5 | 1.57 | 111.9* | -8.3 | 86.7 | 76.7* | 11.0*
Cc1c(-c2nc(-c3cccnc3)no2)cccc1[N+](=O)[O-] | 0.9 | 13.1 | 1.09 | 88.5* | 9.8 | 120.3 | 119.0* | 18.9*
O=C(CN1CCc2ccccc2C1)Nc1ccc(Br)cc1 | 0.0 | 7.7 | 1.14 | 2.0 | -13.8 | 87.5 | . | .
O=C(c1cccn(Cc2ccc(Cl)c(Cl)c2)c1=O)N1CCOCC1 | 1.3 | -6.6 | 1.14 | -1.4 | -5.4 | 102.6 | . | .
CCCn1c(/C=C/c2ccccc2)nc2ccccc21 | -1.0 | 122.6 | 5.57* | 88.0* | -2.5 | 144.5* | 118.0* | 45.1*
O=C(Nc1cccc(-c2nc3cccnc3s2)c1)c1ccco1 | -1.1 | -1.9 | 0.57 | 41.0 | -2.1 | 113.2 | . | .
CCOc1ccc2oc(C(=O)Nc3ccc4c(c3)OCO4)c(C)c2c1 | . | . | . | 82.9* | . | . | 37.9 | 25.5*

Screening data (PubChem BioAssay)
